Source: ChEMBL document CHEMBL1129737, “Mechanism of selective incorporation of the melanoma seeker 2-thiouracil into growing melanin” (1996)

Legend:
[1] = test system: Mus musculus; assay: Absorbance at 350 nM of a solution of melanosomes obtained by treatment in hot alkali from tumor after ip injection at 0 min of assay as a measure of pigment content of tissue; format: functional
[2] = test system: Mus musculus; assay: Absorbance at 350 nM of a solution of melanosomes obtained by treatment in hot alkali from tumor after ip injection at 180 min of assay as a measure of pigment content of tissue; format: functional
[3] = test system: Mus musculus; assay: Absorbance at 350 nM of a solution of melanosomes […] from tumor after ip injection at 30 min of assay as a measure of pigment content of tissue; format: functional
[4] = test system: Mus musculus; assay: Absorbance at 350 nM of a solution of melanosomes obtained by treatment in hot alkali from tumor after ip injection at 90 min of assay as a measure of pigment content of tissue; format: functional
[5] = species on record: Mus musculus; assay: HPCL quantitation of resulting degradation product, pyrrole-2,3,5-tricarboxylic acid (PTCA) content after tumor isolation at 180 min of assay; format: functional, organism-based
Outline: (§1)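 B16 tumours were grown s.c. in female C57Bl/6 mice, which were given 10 μCi [2-14C]TU two weeks later. At each time point, melanosomes were isolated by sucrose density gradient ultracentrifugation. 4 mg was oxidized with alkaline H2O2 (1 M NaOH, 30% H2O2) for 3 h at 25 °C. PTCA was quantified by HPLC with 280 nm detection and expressed per mg.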

[6] = species on record: Mus musculus; assay: HPCL quantitation of resulting degradation product, pyrrole-2,3,5-tricarboxylic acid (PTCA) content after tumor isolation at 30 min of assay; format: functional, organism-based; outline: as §1
[7] = species on record: Mus musculus; assay: HPCL quantitation of resulting degradation product, pyrrole-2,3,5-tricarboxylic acid (PTCA) content after tumor isolation at 90 min of assay; format: functional, organism-based; outline: as §1
[8] = species on record: Mus musculus; assay: HPCL quantitation of resulting degradation product, pyrrole-2,3,5-tricarboxylic acid (PTCA) content after tumor isolation at 0 min of assay; format: functional, organism-based; outline: as §1
[9] = test system: Mus musculus; assay: Specific Incorporation (cpm/mg of melanin) of melanin after isolation from tumor after ip injection at 180 min of assay; format: functional
Outline: (§2)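 Mice (female C57Bl/6, s.c. B16 melanoma, two weeks) received 10 μCi [2-14C]TU and were euthanized at the noted times. Tumours were weighed, frozen, homogenized in 1% acetic acid–ethanol (30:70) and centrifuged. Melanosomal melanin was purified on a sucrose density gradient, dried to constant weight, and radioactivity was expressed as cpm/mg melanin.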

[10] = test system: Mus musculus; assay: Specific Incorporation (cpm/mg of melanin) of melanin after isolation from tumor after ip injection at 30 min of assay; format: functional; outline: as §2
[11] = test system: Mus musculus; assay: Specific Incorporation (cpm/mg of melanin) of melanin after isolation from tumor after ip injection at 90 min of assay; format: functional; outline: as §2

**Q.** `O=c1cc[nH]c(=S)[nH]1` [THIOURACIL] was tested. Which Activity [1] did it give?
**A.** Its Activity is 0.071.

**Q.** What about the Activity [2] of the same compound?
**A.** The Activity was 0.043.

**Q.** And the Activity [3]?
**A.** Its Activity is 0.032.

**Q.** What about the Activity [4] of the same compound?
**A.** The Activity was 0.036.

**Q.** And the Concentration [5]?
**A.** The Concentration was 589 ng/mg.

**Q.** What about the Concentration [6] of the same compound?
**A.** Its Concentration is 493 ng/mg.

**Q.** What about the Concentration [7] of the same compound?
**A.** Its Concentration is 560 ng/mg.

**Q.** And the Concentration [8]?
**A.** The Concentration was 1120 ng/mg.

**Q.** And the Specific incorporation [9]?
**A.** Its Specific incorporation is 2300 c.p.m. (mg of melanin)-1.

**Q.** What about the Specific incorporation [10] of the same compound?
**A.** Its Specific incorporation is 2500 c.p.m. (mg of melanin)-1.

**Q.** And the Specific incorporation [11]?
**A.** The Specific incorporation was 2600 c.p.m. (mg of melanin)-1.
